Data taken from ChEMBL document CHEMBL1124734, “Chalcogenapyrylium dyes as photochemotherapeutic agents. 2. Tumor uptake, mitochondrial targeting, and singlet-oxygen-induced inhibition of cytochrome c oxidase” (J Med Chem, 1990).

Columns and labels:
[1] = Partition coefficient (logP); assay type: physicochemical; conditions: octanol/water
In short: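 Partitioning measured between n-octanol and water.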

[2] = Ability to inhibit the Mitochondrial cytochrome c Oxidase in isolated mitochondrial suspensions from R3230AC rat mammary adenocarcinomas; set-up: concentration or dose not given beside the values; conditions: concentration not given here
In short: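 Mitochondria isolated from subcutaneously transplanted R3230AC tumors in female Fischer 344 rats and stored at -70 °C. They were diluted in sucrose/KCl buffer (pH 7.4) to give a 0.45-0.60/min absorbance change of cytochrome c at 550 nm. Dye (10 μM) was added for 5 min in the dark at room temperature, then mitochondria were pelleted and resuspended. Samples were matched by absorbance (~1.5 OD) and irradiated with 375–800 nm light. The initial inhibition rate was taken over the first 5 min of exposure.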

CC(C)(C)C1=CC(=C/C=C/c2cc(C(C)(C)C)[te+]c(C(C)(C)C)c2)C=C(C(C)(C)C)O1
logP [1]: 2.41 | inhibition [2]: 10.9%

CC(C)(C)C1=CC(=C/C=C/c2cc(C(C)(C)C)[se+]c(C(C)(C)C)c2)C=C(C(C)(C)C)O1
inhibition [2]: 2.55%

CC(C)(C)C1=CC(=C/C=C/c2cc(C(C)(C)C)[se+]c(C(C)(C)C)c2)C=C(C(C)(C)C)[Se]1
logP [1]: 1.92 | inhibition [2]: 4.2%

CC(C)(C)C1=CC(=C/C=C/c2cc(C(C)(C)C)[te+]c(C(C)(C)C)c2)C=C(C(C)(C)C)[Te]1
logP [1]: 2.02

CC(C)(C)C1=CC(=C/C=C/c2cc(C(C)(C)C)[o+]c(C(C)(C)C)c2)C=C(C(C)(C)C)O1
logP [1]: 2.51 | inhibition [2]: 0%

CC(C)(C)C1=CC(=C/C=C/c2cc(C(C)(C)C)[te+]c(C(C)(C)C)c2)C=C(C(C)(C)C)[Se]1
logP [1]: 2.41 | inhibition [2]: 3%

CC(C)(C)C1=CC(=C/C=C/c2cc(C(C)(C)C)[s+]c(C(C)(C)C)c2)C=C(C(C)(C)C)O1
inhibition [2]: 0.03%

CC(C)(C)C1=CC(=C/C=C/c2cc(C(C)(C)C)[se+]c(C(C)(C)C)c2)C=C(C(C)(C)C)S1
logP [1]: 2.39 | inhibition [2]: 4.05%

CC(C)(C)C1=CC(=C/C=C/c2cc(C(C)(C)C)[s+]c(C(C)(C)C)c2)C=C(C(C)(C)C)S1
logP [1]: 1.97 | inhibition [2]: 0.045%
